Square brackets hold non-standard residues; d marks the D form. Peptide text beside a SMILES is read from it. Sar = CNCC(=O)O
Experiments:
[1] = test system: basolateral peptide transporters in MDCKII-BCRP cells; test: Basolateral [3H]Gly-Sar uptake; assay type: in vitro ADME, canine; conditions: basolateral uptake, MDCKII-BCRP
How it was run: (§1)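 Cells under passage 6 were seeded at 2 × 10^5 cells/cm2 on Transwell inserts (0.4 μm pore) and dosed from the basolateral side. [3H]Gly-Sar was given with unlabeled Gly-Sar (0–250 μM) at 4 °C and 37 °C. Specific uptake is 37 °C minus 4 °C, normalised to protein and fitted to Michaelis–Menten for Km and Vmax; n = 3.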

[2] = test system: basolateral peptide transporters; test: Basolateral [3H]Gly-Sar uptake; assay type: in vitro ADME, canine; conditions: dog, MDCKII-BCRP cells on Transwell inserts (basolateral uptake), pH 7.4
How it was run: as §1

[3] = test system: basolateral peptide transporters in MDCKII-wt cells; test: Basolateral [3H]Gly-Sar uptake; assay type: in vitro ADME, canine
How it was run: as §1

[4] = test system: apical peptide transporters; test: Apical [3H]Gly-Sar uptake; assay type: in vitro ADME, canine; conditions: dog, MDCKII-BCRP cells (apical uptake), pH 7.4
How it was run: (§2)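 Cells under passage 6 were seeded at 7 × 10^4 cells/cm2 in 12-well plates and washed with DPBS pH 7.4. Apical [3H]Gly-Sar (0.5 μCi/mL in DPBS) with unlabeled Gly-Sar (5–250 μM) was incubated 15 min at 37 °C and 4 °C. Stop was ice-cold 200 mM KCl/2 mM HEPES. Lysis in 0.3 N NaOH/0.1% Triton X-100, scintillation counting, normalised to protein. Specific uptake is 37 °C minus 4 °C. Michaelis–Menten fit gave Km and Vmax; efficiency is Vmax/Km; n = 3.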

[5] = test system: apical peptide transporters in MDCKII-BCRP cells; test: Apical [3H]Gly-Sar uptake; assay type: in vitro ADME, canine
How it was run: as §2

[6] = test system: apical peptide transporters in MDCKII-MRP2 cells; test: Apical [3H]Gly-Sar uptake; assay type: in vitro ADME, canine
How it was run: as §2

[7] = test system: apical peptide transporters; test: Apical [3H]Gly-Sar uptake; assay type: in vitro ADME, canine; conditions: dog, MDCKII-MRP2 cells (apical uptake), pH 7.4
How it was run: as §2

[8] = Transporter-mediated transepithelial Gly-Sar transport; assay type: in vitro ADME, canine; conditions: dog
How it was run: (§3)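 Monolayers under passage 6 were grown on Transwell inserts (2 × 10^5 cells/cm2) and washed with DPBS pH 7.4. Apical 0.5 mL was at pH 4.0–7.4; basolateral 1.5 mL was held at pH 7.4. [3H]Gly-Sar was run AP→BL and BL→AP. Receiver samples were taken over 60 min and replaced with fresh DPBS. Transporter-mediated Papp is [3H]Gly-Sar minus [14C]mannitol passive transport; n = 4.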

[9] = as above; assay type: in vitro ADME, canine; conditions: dog, MDCK, MDCKII-wt
How it was run: as §3

[10] = as above; assay type: in vitro ADME, canine; conditions: dog, MDCKII-BCRP
How it was run: as §3

[11] = test system: apical peptide transporters in MDCKII-wt cells; test: Apical [3H]Gly-Sar uptake; assay type: in vitro ADME, canine
How it was run: as §2

[12] = test system: apical peptide transporters in MDCKII-MDR1 cells; test: Apical [3H]Gly-Sar uptake; assay type: in vitro ADME, canine
How it was run: as §2

[13] = test system: apical peptide transporters; test: Apical [3H]Gly-Sar uptake; assay type: in vitro ADME, canine; conditions: dog, MDCKII-MDR1 cells (apical uptake), pH 7.4
How it was run: as §2

[14] = test system: basolateral peptide transporters in MDCKII-MDR1 cells; test: Basolateral [3H]Gly-Sar uptake; assay type: in vitro ADME, canine; conditions: basolateral uptake, MDCKII-MDR1
How it was run: as §1

[15] = test system: basolateral peptide transporters; test: Basolateral [3H]Gly-Sar uptake; assay type: in vitro ADME, canine; conditions: dog, MDCKII-MDR1 cells on Transwell inserts (basolateral uptake), pH 7.4
How it was run: as §1

[16] = test system: basolateral peptide transporters in MDCKII-MRP2 cells; test: Basolateral [3H]Gly-Sar uptake; assay type: in vitro ADME, canine; conditions: basolateral uptake, MDCKII-MRP2
How it was run: as §1

[17] = test system: basolateral peptide transporters; test: Basolateral [3H]Gly-Sar uptake; assay type: in vitro ADME, canine; conditions: dog, MDCKII-MRP2 cells on Transwell inserts (basolateral uptake), pH 7.4
How it was run: as §1

[18] = Transporter-mediated transepithelial Gly-Sar transport; assay type: in vitro ADME, canine; conditions: dog; for Papp A→B at 60 min, 0.5 μCi/mL: MDCK-MDR1, AP–BL permeability; for Papp B→A at 60 min, 0.5 μCi/mL: MDCK-MDR1, BL–AP permeability
How it was run: as §3

[19] = test system: apical peptide transporters (PepT1 and PepT2) in MDCKII cell lines; test: Inhibition of apical [3H]Gly-Sar uptake by peptide transporter inhibitors; assay type: cell-based, canine; conditions: inhibitor 100 μM, pH 7.4, 37 °C, 15 min, all four MDCKII cell lines
[20] = AP–BL [14C]Mannitol permeability; assay type: in vitro ADME, canine; conditions: dog, MDCK, pH 7.4
[21] = AP–BL [14C]Mannitol permeability; assay type: in vitro ADME, canine; conditions: dog, MDCK-MDR1, pH 7.4
[22] = AP–BL permeability, AP chamber pH 4.0, BL pH 7.4
[23] = AP–BL permeability, AP chamber pH 5.0, BL pH 7.4
[24] = AP–BL permeability, AP chamber pH 6.0, BL pH 7.4
[25] = BL–AP permeability, AP chamber pH 4.0, BL pH 7.4
[26] = BL–AP permeability, AP chamber pH 5.0, BL pH 7.4
[27] = BL–AP permeability, AP chamber pH 6.0, BL pH 7.4
[28] = pH 7.4, AP–BL permeability, AP chamber pH 7.4, BL pH 7.4
[29] = pH 7.4, BL–AP permeability, AP chamber pH 7.4, BL pH 7.4
[30] = MDCKII-MDR1, AP chamber pH 4.0, BL pH 7.4
[31] = MDCKII-MDR1, AP chamber pH 5.0, BL pH 7.4
[32] = MDCKII-MDR1, AP chamber pH 6.0, BL pH 7.4

CN(CC(=O)O)C(=O)CN [Gly-Sar, Glycylsarcosine] (H-Gly-[Sar]-OH)
Vmax [1]: 13.07 ± 2.61 fmol/mg protein/min | Km at 15 min [2]: 46.1 ± 2.26 µM | Km [3]: 13.7 ± 2.22 µM | Vmax [3]: 4.45 ± 0.04 fmol/mg protein/min | Km at 15 min [4]: 60.7 ± 8.56 µM | transport efficiency relative to that in wild-type cells ([5]; apical peptide transporters, MDCKII-BCRP vs wild-type): ~41% | Vmax ([5]; apical uptake, MDCKII-BCRP, low passage): 4.50 ± 0.83 fmol/mg protein/min | Vmax relative to that in wild-type cells ([5]; apical uptake, hBCRP-transfected vs wild-type): ~42% | transport efficiency relative to that in wild-type cells ([6]; apical peptide transporters, MDCKII-MRP2 vs wild-type): ~30% | Vmax ([6]; apical uptake, MDCKII-MRP2, low passage): 4.62 ± 0.76 fmol/mg protein/min | Vmax relative to that in wild-type cells ([6]; apical uptake, hMRP2-transfected vs wild-type): ~43% | Km at 15 min [7]: 84.8 ± 18.6 µM | Papp A→B at 60 min, 0.5 μCi/mL ([8]; AP–BL permeability, MDCKII-MRP2, AP chamber pH 4.0, BL pH 7.4): 8.6 ± 1.1 ×10⁻⁶ cm/s | Papp A→B at 60 min, 0.5 μCi/mL ([8]; AP–BL permeability, MDCKII-MRP2, AP chamber pH 5.0, BL pH 7.4): 9.9 ± 0.8 ×10⁻⁶ cm/s | Papp A→B at 60 min, 0.5 μCi/mL ([8]; AP–BL permeability, MDCKII-MRP2, AP chamber pH 6.0, BL pH 7.4): 10.6 ± 0.1 ×10⁻⁶ cm/s | Papp B→A at 60 min, 0.5 μCi/mL ([8]; BL–AP permeability, MDCKII-MRP2, AP chamber pH 4.0, BL pH 7.4): 8.5 ± 0.6 ×10⁻⁶ cm/s | Papp B→A at 60 min, 0.5 μCi/mL ([8]; BL–AP permeability, MDCKII-MRP2, AP chamber pH 5.0, BL pH 7.4): 6.3 ± 0.4 ×10⁻⁶ cm/s | Papp B→A at 60 min, 0.5 μCi/mL ([8]; BL–AP permeability, MDCKII-MRP2, AP chamber pH 6.0, BL pH 7.4): 7.5 ± 0.5 ×10⁻⁶ cm/s | Papp A→B at 60 min, 0.5 μCi/mL ([8]; pH 7.4, AP–BL permeability, MDCKII-MRP2, AP chamber pH 7.4, BL pH 7.4): 17.7 ± 1.4 ×10⁻⁶ cm/s | Papp B→A at 60 min, 0.5 μCi/mL ([8]; pH 7.4, BL–AP permeability, MDCKII-MRP2, AP chamber pH 7.4, BL pH 7.4): 15.7 ± 0.6 ×10⁻⁶ cm/s | Papp A→B at 60 min, 0.5 μCi/mL [9, 22]: 13.1 ± 1.4 ×10⁻⁶ cm/s | Papp A→B at 60 min, 0.5 μCi/mL [9, 23]: 14.9 ± 2.8 ×10⁻⁶ cm/s | Papp A→B at 60 min, 0.5 μCi/mL [9, 24]: 22.2 ± 1.9 ×10⁻⁶ cm/s | Papp B→A at 60 min, 0.5 μCi/mL [9, 25]: 9.4 ± 0.4 ×10⁻⁶ cm/s | Papp B→A at 60 min, 0.5 μCi/mL [9, 26]: 6.6 ± 0.6 ×10⁻⁶ cm/s | Papp B→A at 60 min, 0.5 μCi/mL [9, 27]: 6 ± 1 ×10⁻⁶ cm/s | Papp A→B at 60 min, 0.5 μCi/mL [9, 28]: 36.7 ± 0.2 ×10⁻⁶ cm/s | Papp B→A at 60 min, 0.5 μCi/mL [9, 29]: 8 ± 0.9 ×10⁻⁶ cm/s | Papp A→B at 60 min, 0.5 μCi/mL [10, 22]: 7.1 ± 0.3 ×10⁻⁶ cm/s | Papp A→B at 60 min, 0.5 μCi/mL [10, 23]: 7.6 ± 1.2 ×10⁻⁶ cm/s | Papp A→B at 60 min, 0.5 μCi/mL [10, 24]: 10.7 ± 0.7 ×10⁻⁶ cm/s | Papp B→A at 60 min, 0.5 μCi/mL [10, 25]: 10.9 ± 0.7 ×10⁻⁶ cm/s | Papp B→A at 60 min, 0.5 μCi/mL [10, 26]: 6.5 ± 0.7 ×10⁻⁶ cm/s | Papp B→A at 60 min, 0.5 μCi/mL [10, 27]: 7.2 ± 0.9 ×10⁻⁶ cm/s | Papp A→B at 60 min, 0.5 μCi/mL [10, 28]: 18.6 ± 1.9 ×10⁻⁶ cm/s | Papp B→A at 60 min, 0.5 μCi/mL [10, 29]: 15.6 ± 0.1 ×10⁻⁶ cm/s | Km ([11]; apical uptake, MDCKII-wt): 59.7 ± 1.1 µM | Vmax ([11]; apical uptake, MDCKII-wt): 10.76 ± 1.68 fmol/mg protein/min | extracellular pH of maximal apical uptake ([11]; pH 4.0–7.4 tested, all MDCKII cell lines): 6.0 | uptake in MDCKII-wt cells in comparison with transfected cells ([11]; total apical uptake at 37 °C, pH 7.4): 3–5 fold | transport efficiency relative to that in wild-type cells ([12]; apical peptide transporters, MDCKII-MDR1 vs wild-type): around 25% | Vmax ([12]; apical uptake, MDCKII-MDR1, low passage): 1.30 ± 0.36 fmol/mg protein/min | Vmax relative to that in wild-type cells ([12]; apical uptake, hMDR1-transfected vs wild-type): about 12% | Km at 15 min [13]: 29.1 ± 3.29 µM | Vmax [14]: 8.52 ± 0.81 fmol/mg protein/min | Km at 15 min [15]: 50.9 ± 7.86 µM | Vmax [16]: 8.03 ± 1.78 fmol/mg protein/min | Km at 15 min [17]: 64.6 ± 4.09 µM | Papp A→B at 60 min, 0.5 μCi/mL [18, 30]: 6 ± 0.4 ×10⁻⁶ cm/s | Papp A→B at 60 min, 0.5 μCi/mL [18, 31]: 6.4 ± 0.5 ×10⁻⁶ cm/s | Papp A→B at 60 min, 0.5 μCi/mL [18, 32]: 8 ± 0.4 ×10⁻⁶ cm/s | Papp B→A at 60 min, 0.5 μCi/mL [18, 30]: 10.1 ± 1.3 ×10⁻⁶ cm/s | Papp B→A at 60 min, 0.5 μCi/mL [18, 31]: 7.6 ± 0.8 ×10⁻⁶ cm/s | Papp B→A at 60 min, 0.5 μCi/mL [18, 32]: 8.2 ± 0.5 ×10⁻⁶ cm/s

CCC(=O)O[C@@H](O[P@](=O)(CCCCc1ccccc1)CC(=O)N1C[C@H](C2CCCCC2)C[C@H]1C(=O)O)C(C)C [fosinopril, Fosinopril]
effect on apical [3H]Gly-Sar uptake compared to control [19]: significantly reduced apical Gly-Sar uptake

OC[C@@H](O)[C@@H](O)[C@H](O)[C@H](O)CO [[^14C]Mannitol, Mannitol]
Papp A→B at 60 min, 0.125 µCi/mL [20]: 42.1 ± 0.5 ×10⁻⁶ cm/s | Papp A→B at 60 min, 0.125 µCi/mL [21]: 18.4 ± 0.9 ×10⁻⁶ cm/s

Source: paper PMC3618282 (International journal of pharmaceutics, 2012)
